Source: ChEMBL document CHEMBL1147133, “Identification of anthranilic acid derivatives as a novel class of allosteric inhibitors of hepatitis C NS5B polymerase” (J Med Chem, 2007)

How the values were obtained:
Hepatitis C virus [1] = assay: Inhibition of HCV 1b BK NS5B delta21 RNA polymerase expressed in Escherichia coli; set-up: species or system Hepatitis C virus subtype 1b
Hepatitis C virus [2] = assay: Antiviral activity in Huh7 cells containing HCV 1b BB7 replicon; assay type: functional, organism-based, Hepacivirus hominis; conditions: genotype 1b, Huh-7
Procedure, shortened: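 Huh7 cells carrying the genotype 1b BB7 replicon were exposed to increasing compound concentrations for 3 days in DMEM with 2% FCS and no G418. HCV, ribosomal and GAPDH mRNA levels were measured by quantitative TaqMan RT-PCR. Values are averages of at least three determinations.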

[3] = Cytotoxicity against Huh7 cells by MTS assay; assay type: cell-based; conditions: Homo sapiens, Huh-7
[4] = Inhibition of human DNA polymerase beta
Procedure, shortened: (§1)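 The enzyme was incubated with compound in buffer containing four dNTPs spiked with [α-33P]TTP, with dNTPs and templates at their respective Km levels. Templates were poly(dA)-oligo(dT)12 for HIV RT, activated calf thymus DNA for CT pol α and human pol α/β, and singly primed M13 DNA for human pol γ. Reactions ran 1-2 h at 37 °C, and filtered product was counted. Values are averages of at least three determinations.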

[5] = Inhibition of human DNA polymerase gamma; procedure, shortened: as §1
[6] = Inhibition of calf thymus DNA polymerase alpha; set-up: species or system Bos taurus; procedure, shortened: as §1
[7] = Inhibition of HIV reverse transcriptase; set-up: species or system Human immunodeficiency virus; procedure, shortened: as §1
[8] = Inhibition of RNA polymerase 2; set-up: species or system Homo sapiens
[9] = Inhibition of human DNA polymerase alpha; procedure, shortened: as §1

| SMILES | IC50 (Hepatitis C virus [1]) | IC50 (Hepatitis C virus [2]) | IC50 [3] | other results |
| --- | --- | --- | --- | --- |
| CC(=O)c1cc(F)c(C)cc1NCC(=O)Nc1ccccc1C(=O)O | 7.47 µM | – | – | – |
| C[C@@H](Oc1ccc(Cl)cc1)C(=O)Nc1ccccc1C(=O)O | 50 µM | – | – | – |
| Cc1cc(OCC(=O)Nc2ccccc2C(=O)O)c(Br)cc1Cl | 0.11 µM | > 11 µM | > 115 µM | – |
| O=C(COc1ccc(Cl)cc1Cl)Nc1ccccc1C(=O)O | 0.45 µM | > 11 µM | > 115 µM | – |
| CC(C)(Oc1ccc(Cl)cc1)C(=O)Nc1ccccc1C(=O)O | > 30 µM | – | – | – |
| COc1ccc(OCC(=O)Nc2ccccc2C(=O)O)cc1 | 35 µM | – | – | – |
| O=C(COc1ccc(F)cc1)Nc1ccccc1C(=O)O | 5.2 µM | – | – | – |
| COc1cc(Cl)ccc1OCC(=O)Nc1ccccc1C(=O)O | 0.57 µM | > 11 µM | > 115 µM | – |
| O=C(COc1cc(F)c(F)cc1F)Nc1ccccc1C(=O)O | 1.27 µM | > 11 µM | > 115 µM | – |
| CC(=O)c1cc(C)c(Cl)cc1NCC(=O)Nc1ccccc1C(=O)O | 1.05 µM | 30 µM | > 139 µM | – |
| CC(=O)c1cc(C)ccc1OCC(=O)Nc1ccccc1C(=O)O | 2.8 µM | > 11 µM | > 115 µM | – |
| O=C(COc1cc(Cl)c(Cl)cc1Cl)Nc1ccccc1C(=O)O | 0.03 µM | > 11 µM | > 115 µM | – |
| CC(=O)c1cc(Cl)ccc1OCC(=O)Nc1ccccc1C(=O)O | 0.53 µM | > 11 µM | > 115 µM | – |
| N#Cc1ccc(OCC(=O)Nc2ccccc2C(=O)O)cc1 | 5.1 µM | – | – | – |
| O=C(COc1ccc(Br)cc1)Nc1ccccc1C(=O)O | 3.23 µM | – | – | – |
| COC(=O)c1ccccc1NC(=O)COc1ccc(Cl)cc1 | > 31 µM | – | – | – |
| CN(CC(=O)Nc1ccccc1C(=O)O)c1ccc(Cl)c(Cl)c1 | 0.17 µM | 14 µM | 47 µM | – |
| O=C(COc1ccccc1)Nc1ccccc1C(=O)O | > 37 µM | – | – | – |
| O=C(COc1ccc(Cl)cc1)Nc1ccc(C(=O)O)cc1 | > 28 µM | – | – | – |
| CC(=O)c1cc(Cl)c(F)cc1OCC(=O)Nc1ccccc1C(=O)O | 0.11 µM | > 11 µM | > 115 µM | – |
| CCC(=O)c1cc(Cl)ccc1NCC(=O)Nc1ccccc1C(=O)O | 3.36 µM | – | – | – |
| CC(=O)c1cc(Cl)c(C)cc1OCC(=O)Nc1ccccc1C(=O)O | 0.14 µM | > 11 µM | > 115 µM | – |

| SMILES | IC50 (Hepatitis C virus [1]) | IC50 (Hepatitis C virus [2]) | IC50 [3] | other results |
| --- | --- | --- | --- | --- |
| CC(=O)c1cc(F)c(Cl)cc1OCC(=O)Nc1ccccc1C(=O)O | 0.23 µM | > 11 µM | > 115 µM | – |
| CC(=O)c1cc(C)c(C)cc1NCC(=O)Nc1ccccc1C(=O)O | 0.21 µM | 32 µM | > 147 µM | – |
| Cc1cc(Cl)ccc1OCC(=O)Nc1ccccc1C(=O)O | 0.57 µM | > 11 µM | > 115 µM | – |
| CC(=O)c1cc(Cl)ccc1NCC(=O)Nc1ccccc1C(=O)O | 0.23 µM | 12 µM | > 144 µM | – |
| O=C(CNc1ccc(F)c(Cl)c1)Nc1ccccc1C(=O)O | 0.21 µM | 40 µM | 155 µM | – |
| CC(=O)c1cc(F)ccc1OCC(=O)Nc1ccccc1C(=O)O | 1.5 µM | > 11 µM | > 115 µM | – |
| CC(=O)c1cc(Cl)c(Cl)cc1NCC(=O)Nc1ccccc1C(=O)O | 0.03 µM | 10 µM | 123 µM | – |
| CC(=O)c1cc(Br)ccc1NCC(=O)Nc1ccccc1C(=O)O | 0.11 µM | 43 µM | > 128 µM | – |
| C[C@H](Oc1ccc(Cl)cc1)C(=O)Nc1ccccc1C(=O)O | 0.76 µM | – | – | – |
| O=C(CNc1cccc(Br)c1)Nc1ccccc1C(=O)O | 0.87 µM | – | – | – |
| CC(=O)c1cc(F)c(Cl)cc1NCC(=O)Nc1ccccc1C(=O)O | – | 2 µM | > 137 µM | IC50 [4]: > 137 µM; IC50 [5]: > 27 µM; IC50 [6]: > 137 µM; IC50 [7]: > 137 µM; IC50 [8]: > 137 µM; IC50 [9]: > 137 µM |
| CC(=O)c1cc(F)c(Br)cc1NCC(=O)Nc1ccccc1C(=O)O | 0.01 µM | 2 µM | > 122 µM | IC50 [4]: > 122 µM; IC50 [5]: > 24 µM; IC50 [6]: > 122 µM; IC50 [7]: > 122 µM; IC50 [8]: > 122 µM; IC50 [9]: > 122 µM |
| O=C(COc1cccc(Br)c1)Nc1ccccc1C(=O)O | 1.14 µM | – | – | – |
| O=C(COc1ccc(Cl)cc1)Nc1cccc(C(=O)O)c1 | > 33 µM | – | – | – |
| CC(=O)c1ccc(Cl)cc1OCC(=O)Nc1ccccc1C(=O)O | 0.86 µM | > 11 µM | > 115 µM | – |
| CCc1cc(NCC(=O)Nc2ccccc2C(=O)O)c(C(C)=O)cc1Cl | 0.032 µM | 5 µM | 44 µM | – |
| CC(=O)c1cc(Cl)c(F)cc1NCC(=O)Nc1ccccc1C(=O)O | 0.18 µM | 17 µM | > 137 µM | – |
| CC(=O)c1cc(Cl)c(C)cc1NCC(=O)Nc1ccccc1C(=O)O | 0.08 µM | 3.1 µM | > 139 µM | – |
| CC(=O)c1cc(Br)c(Cl)cc1NCC(=O)Nc1ccccc1C(=O)O | 0.022 µM | 30 µM | > 117 µM | – |
| O=C(CNc1ccc(Cl)c(Cl)c1)Nc1ccccc1C(=O)O | 0.2 µM | 13 µM | 47 µM | – |
| O=C(CSc1ccc(Cl)cc1)Nc1ccccc1C(=O)O | 4.4 µM | – | – | – |
